For data set [1], the system named is LdAI transcript in promastigotes. Briefly: Semi quantitative RT-PCR and real-time PCR of LdAI expression, promastigotes. The data set is classed as cell-based, Leishmania donovani. As to conditions: 0.125 μg/ml AmB for 8 h vs untreated. (Real-time PCR tracks product formation cycle by cycle.)
Data set [2] deals with pLP2-LdAI transfected promastigotes (WT-LdAI). Briefly: MTT survival of LdAI over-expressing promastigotes. Type of data set: cell-based, Leishmania donovani.
The test system of data set [3] is L. donovani wild type AG83 (WT) promastigotes. The data set is described as follows: MTT survival of wild type promastigotes. The data set is classed as cell-based. The note with it: Leishmania donovani, 48 h. Put shortly: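 AG83 promastigotes were kept in M199 (pH 5.5) with 10% FBS. Late-exponential cells, diluted to 2 × 10^6/ml, were exposed to varying concentrations of test compound prepared in FBS-free M199 for 48, 72 and 96 h. Viability was read by MTT at 570 nm as % survival (mean, standard error, three independent experiments). IC50 came from a log(inhibitor) vs normalised response fit.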

The subject of data set [4] is LdAI transfected amastigotes (WT-LdAI). The data set is described as follows: MTT survival of LdAI transfected axenic amastigotes. Type of data set: cell-based, Leishmania donovani.
For data set [5], the system named is LdAI transcript in axenic amastigotes. The data set is described as follows: Real-time PCR of LdAI expression, axenic amastigotes. The note with it: AmB treated vs untreated. The data set is classed as cell-based, Leishmania donovani.
In data set [6] the target is T1, LdAI (Leishmania donovani, UniProt A0A3Q8IA09).
T1 sequence (A0A3Q8IA09 1-398): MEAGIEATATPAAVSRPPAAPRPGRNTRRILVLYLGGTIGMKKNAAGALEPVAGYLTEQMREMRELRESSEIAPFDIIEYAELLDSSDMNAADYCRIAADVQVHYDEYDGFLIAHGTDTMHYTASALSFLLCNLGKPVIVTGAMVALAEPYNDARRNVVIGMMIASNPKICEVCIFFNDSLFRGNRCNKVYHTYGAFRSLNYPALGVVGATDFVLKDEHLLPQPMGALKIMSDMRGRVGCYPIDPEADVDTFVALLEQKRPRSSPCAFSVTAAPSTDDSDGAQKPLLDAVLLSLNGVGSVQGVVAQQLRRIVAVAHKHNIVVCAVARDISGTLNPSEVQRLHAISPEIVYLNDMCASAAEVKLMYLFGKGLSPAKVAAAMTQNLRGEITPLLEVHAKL
The data set is described as follows: Isothermal titration calorimetry with LdAI. The data set is classed as binding. The note with it: for N (Drug/LdAI) / TΔS / ΔH / ΔG: ITC, direct titration; for N (Drug/LdAI) / TΔS / ΔH: 3 μM LdAI, 298 K; for ΔG: ΔG= ΔH−TΔS. A digest of the protocol: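 Direct ITC at 298 K in 20 mM Tris, 150 mM NaCl, pH 8.0. LdAI in the cell was titrated with test compound: one small injection, then 25 injections. Heats of dilution were normalised by buffer titrations. A single-site model with Levenberg–Marquardt nonlinear fitting gave Ka, ΔH and ΔS, and ΔG was calculated as ΔH − TΔS.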

Data set [7] has as its target T1, LdAI. The data set is described as follows: Fluorometric titration of ligands with LdAI. The data set is classed as binding. A digest of the protocol: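 Fluorometric titrations at 298 K in 20 mM Tris, 150 mM NaCl, pH 8.0. Constant enzyme was titrated with increasing ligand (Asp, Glu or test compound), with a 300 s pre-scan delay. Excitation was 274 nm and emission was recorded 290–400 nm. Kd came from a single-site specific binding fit, Y = Bmax*X/(Kd + X).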

Data set [8] addresses T1, LdAI. The data set is described as follows: Competitive inhibition assay, Gln hydrolysis kinetics. The data set is classed as biochemical. The note with it: Gln as substrate, LdAI alone, no inhibitor.
Substrate in data set [9]: NC(=O)CC[C@H](N)C(=O)O
Described as above. As to conditions: other: Gln as substrate, LdAI alone, no inhibitor; pH 8.0; 25.0 °C. Type of data set: biochemical, Leishmania donovani.

In general, IC50 refers to the concentration that inhibits the measured activity by half. Higher therefore signals lower potency. For the molecule `C[C@@H]1[C@H](O)[C@@H](C)/C=C/C=C/C=C/C=C/C=C/C=C/C=C/[C@H](O[C@@H]2O[C@H](C)[C@@H](O)[C@H](N)[C@@H]2O)C[C@@H]2O[C@](O)(C[C@@H](O)C[C@@H](O)[C@H](O)CC[C@@H](O)C[C@@H](O)CC(=O)O[C@H]1C)C[C@H](O)[C@H]2C(=O)O` [AmB, Amphotericin B], the “enhancement in LdAI transcription (semiquantitative PCR)” value in data set [1] worked out at 2.5 fold. For the same molecule, the “increase in LdAI transcript expression (quantitative real time PCR)” value is “four” in data set [1] and “five” in [5]. The IC50 in data set [2] (Leishmania donovani, 48 h) came to 2200 ± 300 nM; in data set [3], 600 ± 70 nM; in data set [4] (Leishmania donovani, 48 h) it was 1900 ± 600 nM. In addition, the “lower IC90 in wild-type than in LdAI over-expressing parasites” value in data set [2] (promastigote form) is “three”; in data set [4] (amastigote form) it was “eight”. Further, the “increase in IC50, LdAI transfected vs non-transfected” value is listed as “three” in data set [2] (promastigotes) and “eight” in data set [4] (amastigotes).

In general, Kd refers to the constant that tells how readily two partners part at equilibrium. Regarding `N[C@@H](CC(=O)O)C(=O)O` [Asp, L-aspartic acid], in [6], the Kd turned out to be 7.7 µM, the “N (Drug/LdAI)” value is reported as 4.0 ± 0.7, the TΔS worked out at 0.64 kcal/mol and the ΔH is -6.34 ± 0.3 kcal/mol. Moreover, the ΔG in data set [6] is -6.98 kcal/mol. Moreover, the Kd in data set [7] was 2.4 ± 0.4 µM.

Regarding `NC(=O)CC[C@H](N)C(=O)O` [Gln, L-glutamine], the Vmax in data set [8] is listed as 267.9 ± 7.6.

Regarding `N[C@@H](CCC(=O)O)C(=O)O` [Glu, L-glutamic acid], in data set [6], binding was put at a Kd of 5 µM, the “N (Drug/LdAI)” value was found to be 2.14 ± 0.6, the TΔS was -18.38 kcal/mol and the ΔH was -25.6 ± 1.1 kcal/mol. The same molecule had a ΔG in data set [6] of -7.22 kcal/mol. The molecule also yielded a Kd in data set [7] of 11.6 ± 1.3 µM.

B1: LdAI (Leishmania donovani) (protein)
chain: MEAGIEATATPAAVSRPPAAPRPGRNTRRILVLYLGGTIGMKKNAAGALEPVAGYLTEQMREMRELRESSEIAPFDIIEYAELLDSSDMNAADYCRIAADVQVHYDEYDGFLIAHGTDTMHYTASALSFLLCNLGKPVIVTGAMVALAEPYNDARRNVVIGMMIASNPKICEVCIFFNDSLFRGNRCNKVYHTYGAFRSLNYPALGVVGATDFVLKDEHLLPQPMGALKIMSDMRGRVGCYPIDPEADVDTFVALLEQKRPRSSPCAFSVTAAPSTDDSDGAQKPLLDAVLLSLNGVGSVQGVVAQQLRRIVAVAHKHNIVVCAVARDISGTLNPSEVQRLHAISPEIVYLNDMCASAAEVKLMYLFGKGLSPAKVAAAMTQNLRGEITPLLEVHAKL
As usually defined, the Km is the substrate concentration at which the rate is half of its maximum. Take B1: the Km in data set [9] was determined as 9.5 ± 0.8 mM.
